Compound activity deposited in PubChem BioAssay by Broad Institute.
SIRT5 inh: SIRT5 desuccinylase inhibitors, primary screen, biochemical, fluorescence imaging, single point, set 5; Purified SirT5, succinyl-peptide AMC, trypsin-coupled fluorescence; inhibition, % at 15 µM; actives 1.1% (n = 330,000); AID 652115, 2013; in the data active = inhibition above about 15%
Target sequence (Q9NXA8 whole entry, looked up): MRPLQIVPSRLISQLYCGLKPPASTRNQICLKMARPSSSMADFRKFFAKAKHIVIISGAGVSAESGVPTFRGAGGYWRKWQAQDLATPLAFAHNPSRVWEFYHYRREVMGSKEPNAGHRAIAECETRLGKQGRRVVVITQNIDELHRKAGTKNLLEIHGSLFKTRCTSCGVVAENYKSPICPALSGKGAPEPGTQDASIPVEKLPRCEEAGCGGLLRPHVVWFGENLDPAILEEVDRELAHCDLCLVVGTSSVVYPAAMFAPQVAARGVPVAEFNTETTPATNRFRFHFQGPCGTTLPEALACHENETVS
CFTR F508del cor: F508del CFTR correction, initial screen, CFBE line, single point; CFBE cells, YFP halide quenching; stimulated with forskolin plus potentiator P3; % fluorescence drop versus neutral controls; activity (quench increase), % at 7.58 µM; actives 0.36% (n = 350,000); AID 720511, 2013;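 active = mean added fluorescence quench of at least 8% versus neutral control, with both replicates also reaching 8%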;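 also: cells transiently co-express mutant CFTR-F508del with the halide-sensitive YFP; corrector assay measuring rescue of mutant channel to the surface after 24 h compound exposure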
ERAP1 inh: human ERAP1 aminopeptidase inhibitors, primary screen, biochemical, single point, plate reader. Endoplasmic reticulum aminopeptidase 1 (Homo sapiens), Q9NZ08. recombinant ERAP1, Leu-AMC fluorescence, 60 min. inhibition, % at 10.7 µM. actives 0.15% (n = 340,000);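 active = mean replicate inhibition of at least 30%, or all replicates individually reaching that 30% level; inactive = mean below 30% and not every replicate reaching it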;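 also: 0% = neutral control wells and 100% = L-leucinethiol positive control wells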
S100A4 inh HTS: inhibitors of S100A4-myosin IIA peptide binding, primary screen, biochemical, fluorescence polarization, TAMRA-MyoIIA peptide; actives 0.14% (n = 360,000); inhibition, % at 10.7 µM; Protein S100-A4 (Homo sapiens), P26447;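 active = mean inhibition of at least 70% across replicates, with every replicate also reaching that level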
Target sequence (P26447 whole entry, looked up): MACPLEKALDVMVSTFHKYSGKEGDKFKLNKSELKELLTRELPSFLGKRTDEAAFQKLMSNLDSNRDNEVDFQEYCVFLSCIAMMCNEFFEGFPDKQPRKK
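Material: S100A4 monomer protein | Medium: HEPES pH 7.2 with CaCl2, KCl, NaCl, DTT, Triton | Reagent: Labelled myosin peptide probe, 5 nM | Doses: One dose per compound | Times: 5 min incubation before reading | Benchmarks: Neutral control DMSO, positive control TFP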
Ecoli rRNA inh: reduced GFP signal of wild-type E. coli, primary screen, bacterial rRNA inhibitor project, GFP/RFP fluorescence, OD600, single point. GFP signal change (wild-type ribosome), % (concentration not given with the values). E. coli WT GFP vs humanized-ribosome RFP mutants, 24 h; hits give low values; DMSO median 0, no signal -100. actives 1.6% (n = 350,000);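 active = significant combined selectivity score with lowered wild-type GFP, culture density cut under 30%, mutant RFP and density less affected; inactive = any of these conditions unmet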
* marks the source's active call; other numbers are inactive results; / = no result shown; + = active, no number. Hits are enriched below; roughly 3.1% of the tested compounds scored in any of these assays.

SMILES	SIRT5 inh	CFTR F508del cor	ERAP1 inh	S100A4 inh HTS	Ecoli rRNA inh
Cc1ccc(NC(=O)Nc2ccc3c(c2)C(=O)N(C)[C@@H]2CC[C@H](CC(=O)O)O[C@H]2CO3)cc1	-2	-1	0	-4	0
CC(C)CN(C(=O)CCNC(=O)c1ccc([N+](=O)[O-])cc1)C1CCS(=O)(=O)C1 (stereo not given)	/	-2	2	2	0
O=C(NCc1ccc(S(=O)(=O)NC2CCCCC2)s1)c1ccccc1	0	-1	3	-2	-9
O=C(CN1C(=O)NC2(CCc3ccccc32)C1=O)c1ccc(F)c(F)c1 (stereo not given)	-2	2	2	2	4
COC(=O)C1=C(C(=O)OC)C(c2ccccc2O)c2sc(=O)[nH]c2S1 (stereo not given)	16*	-1	6	-4	-4
CC1CCCN(Cc2c(C(=O)N3CCc4ccccc4C3)nc3ccc(Cl)cn23)C1 (stereo not given)	-6	3	0	0	-25*
CC(=O)Nc1ccc(N2CCOCC2)c(S(=O)(=O)Nc2ccccc2Cl)c1	4	0	2	-2	1
COc1ccccc1-c1ccc(/C=N/O)o1	-1	0	-1	-1	-34*
C[C@H](CO)N1C[C@H](C)[C@@H](CN(C)C(=O)Cc2ccccc2)OCCCC[C@H](C)Oc2ccc(NS(=O)(=O)c3ccc(F)cc3)cc2C1=O	/	2	/	/	3
COCC#Cc1ccc([C@@H]2[C@H]3CN(C(=O)Nc4ccc(F)cc4)CC(=O)N3[C@H]2CO)cc1	-4	2	1	3	-4
C[C@@H]1CN([C@@H](C)CO)C(=O)c2cccc(NC(=O)Nc3ccccc3)c2O[C@H]1CN(C)S(=O)(=O)c1cn(C)cn1	8	2	-7	5	2
CO[C@H]1CN(C)C(=O)c2cc(NC(=O)c3ccccc3)ccc2OC[C@@H](C)N(C(C)=O)C[C@@H]1C	-3	-2	-1	-6	/
CCC(=O)N[C@@H]1CC[C@H](CCn2cc(CN(C)C)nn2)O[C@@H]1CO	2	1	0	7	0
Cc1ccc(S(=O)(=O)N2CCN(C(=O)COC(=O)/C=C/c3ccc(Cl)cc3)CC2)c(C)c1	-4	17*	4	-4	11
COCCCNC(=O)CSc1c2c(nc3ccc(Cl)cc13)CCCC2	-4	/	-1	-6	-23*
O=C(OCC(=O)N1CCCC1)c1cc(Br)ccc1Cl	18*	0	-4	-2	6
O=C(O)CC1(O)C(=O)N(Cc2ccccc2)c2ccccc21 (stereo not given)	2	1	-2	-4	4
COc1cc(/C=C/C(=O)c2ccc([N+](=O)[O-])o2)ccc1O	/	1	-2	7	-24*
Cc1cc(C)[n+]2[nH]c(N)c(N=Nc3ccccc3)c2n1	-2	-5	5	-4	-28*
OC[C@@H]1CN(Cc2ccc(-c3ccccc3)cc2)C[C@H](n2cnc3c(NC4CC4)ncnc32)O1	-1	8.6*	-2	-2	-3
Cc1ccccc1-c1ccc2c(c1)O[C@H](CN(C)C(=O)Nc1ccc(F)cc1)[C@H](C)CN([C@H](C)CO)S2(=O)=O	16*	0	4	4	-1
Cc1ccc(SCCNC(=O)/C=C/c2ccccc2Cl)cc1	1	-1	-3	9	-24*
CCN1C(=O)N[C@@H](c2cccc(C(F)(F)F)c2)C(C(=O)OC)=C1C	/	2	/	-2	-10
CN(C)CCN1CCN(C2CN(Cc3cn(Cc4cccc(Cl)c4)nn3)S(=O)(=O)C2)CC1 (stereo not given)	19*	-2	/	61	3
CNC(=S)N1N=C(c2cccs2)CC1c1ccc(OC)cc1 (stereo not given)	-1	/	0	-1	-21*
SMILES	SIRT5 inh	CFTR F508del cor	ERAP1 inh	S100A4 inh HTS	Ecoli rRNA inh
CO[C@@H]1CC[C@@H]2CCOc3c(C#N)cccc3C(=O)N(C)C[C@@H](OC)[C@@H](C)C(=O)N(C)C[C@@H]1O2	35*	/	-5	10	-3
O=C(C[C@H]1C=C[C@H](NC(=O)c2ccc3c(c2)OCO3)[C@H](CO)O1)NCc1ccc(Cl)cc1	-2	-2	1	-4	-2
C[C@H](CO)N1C[C@H](C)[C@@H](CN(C)S(=O)(=O)c2ccccc2)Oc2c(NC(=O)C3CCOCC3)cccc2C1=O	-6	0	-2	-3	3
CC(=O)C1=C(C)OC(N)=C(C#N)C1c1cccc2ccccc12 (stereo not given)	-2	/	-1	-1	-9
Cc1ccc(C)c(S(=O)(=O)N2CCN(C(=O)c3ccc(N4CCCC4)c([N+](=O)[O-])c3)CC2)c1	-1	2	-2	-1	-13
CCCC(=O)Nc1ccc2c(c1)C(=O)N(C)C[C@@H](OC)[C@@H](C)CN(Cc1nccs1)[C@@H](C)CO2	2	1	/	-4	-4
COc1ccc(C2c3ccsc3CCN2C(C)=O)cc1 (stereo not given)	-3	1	1	-2	-2
COc1ccc(CN2C(=O)C(CC(=O)NCCc3ccccn3)CC(C(=O)N(C)C)=C2C)cc1 (stereo not given)	1	-4	/	8	17
NC(=O)c1sc(=S)n(-c2ccc(Br)cc2)c1N	/	5	/	-2	-31*
CCCc1nn2c(=O)cc(CSCC(=O)Nc3ccc(C)cc3)nc2s1	36*	2	-1	-5	4
O=C(C[C@H]1C[C@@H]2c3cc(NC(=O)Cc4ccncc4)ccc3O[C@@H]2[C@H](CO)O1)NCc1cccnc1	3	-1	-1	1	1
Cc1cc(C)n2cc(CSc3ccc(Cl)cc3)nc2n1	-5	0	3	-2	-25*
Cc1cc(S(=O)(=O)N(Cc2ccc(F)cc2)CC2CCCO2)ccc1-n1cnnn1 (stereo not given)	-1	1	-3	-1	-21*
CC(=O)NCCc1nc2ccccc2n1CCOc1ccccc1	13	-1	/	2	0
